This note sets out measurements from ChEMBL document CHEMBL3425408, “Design, synthesis, in vitro, and in vivo anticancer and antiangiogenic activity of novel 3-arylaminobenzofuran derivatives targeting the colchicine site on tubulin” (J Med Chem, 2015).

The target in one experiment is Tubulin (Bos taurus, UniProt Q6B856+Q862L2+Q862F3). The experiment is described as follows: Inhibition of bovine brain tubulin assembly after 20 mins incubation by spectrophotometric analysis. Summed up: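 Bovine brain tubulin (10 μM) was preincubated with varying compound concentrations in glutamate buffer at 30 °C, then chilled to 0 °C. GTP was added to 0.4 mM final and the mixture warmed to 30 °C in cuvettes.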

Another experiment relates to HT-29. The experiment is described as follows: Antiproliferative activity against human HT-29 cells after 72 hrs by (3-(4,5-dimethylthiazol-2-yl)-2,5-diphenyltetrazolium bromide test. Type of experiment: functional, cell-based. The following applies: HT-29, 72 h.
For another experiment, the system named is MCF7. The experiment is described as follows: Antiproliferative activity against human MCF7 cells after 72 hrs by (3-(4,5-dimethylthiazol-2-yl)-2,5-diphenyltetrazolium bromide test. The experiment is classed as functional, cell-based. The following applies: MCF7, 72 h.
Experiment [1] is described as follows: Antiproliferative activity against human RS4:11 cells after 72 hrs by (3-(4,5-dimethylthiazol-2-yl)-2,5-diphenyltetrazolium bromide test. The experiment is classed as functional, cell-based. The following applies: RS4-11, 72 h. An outline of the steps: (§1)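 Jurkat, RS4;11 and HL-60 cells grown in RPMI-1640; MCF-7, A549, HeLa and HT-29 cells grown in DMEM; both media with 10% FBS and penicillin/streptomycin. 8 × 10^3 cells per well were preincubated 18 h at 37 °C, 5% CO2, then exposed 72 h to a concentration range (DMSO ≤0.25%). Read-out was MTT; IC50 was taken against cells given the maximum DMSO. Mean ± SE of at least three experiments.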

The test system of another experiment is Jurkat. Nature of the experiment: Antiproliferative activity against human Jurkat cells after 72 hrs by (3-(4,5-dimethylthiazol-2-yl)-2,5-diphenyltetrazolium bromide test. Type of experiment: functional, cell-based. An outline of the steps: as §1
For a further experiment, the system named is A549. Nature of the experiment: Antiproliferative activity against human A549 cells after 72 hrs by (3-(4,5-dimethylthiazol-2-yl)-2,5-diphenyltetrazolium bromide test. Type of experiment: functional, cell-based. The following applies: A549, 72 h.
A further experiment concerns HeLa. The experiment is described as follows: Antiproliferative activity against human HeLa cells after 72 hrs by (3-(4,5-dimethylthiazol-2-yl)-2,5-diphenyltetrazolium bromide test. Type of experiment: functional, cell-based.
Experiment [2] is described as follows: Antiproliferative activity against human HL60 cells after 72 hrs by (3-(4,5-dimethylthiazol-2-yl)-2,5-diphenyltetrazolium bromide test. The experiment is classed as functional, cell-based. The following applies: HL-60, 72 h. Summed up: as §1
A further experiment relates to MDA-MB-231. The experiment is described as follows: Cytotoxicity against human MDA-MB-231 cells after 72 hrs by MTT assay. The following applies: MDA-MB-231, 72 h. The experiment is classed as functional, cell-based.
In a further experiment the test system is HUVEC. Nature of the experiment: Cytotoxicity against human HUVEC cells after 72 hrs by MTT assay. The experiment is classed as cell-based. Summed up:
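HUVECs were isolated from umbilical cord veins, kept in M200 with low-serum growth supplement and used at passages 1–6. […] Mean ± SEM of three separate experiments.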
Background: Formazan colour is commonly taken as a measure of viable cells.

The next experiment has as its system Mus musculus. The experiment is described as follows: In vivo antitumor activity against mouse BNL 1ME A.7R.1 cells allografted in Balb/c mouse assessed as reduction in tumor growth at 5 mg/kg, ip up to 8 days relative to vehicle treated control. Further details: dose 5 mg/kg. The experiment is classed as functional, organism-based. Summed up:
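Male Balb/c mice, 8 weeks old, received 10^7 BNL 1ME A.7R.1 cells in 200 μL PBS subcutaneously in the dorsal region. Mice were randomised into groups of 5 and dosed ip daily from day 2. Vehicle was 0.9% NaCl with 5% PEG 400 and 0.5% Tween 80, at 7 μL/g. Tumours were measured daily by caliper for 7 days; V = AB²/2.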

SMILES strings stand for the structures. Calls of active or inactive are those of the source. The calls are words filed in the database; no cut-off is given here.

Broadly, the IC50 is the concentration needed to halve the response being measured. Low values mean higher potency, high ones lower potency. Turning to `COC(=O)c1oc2c(OC)cccc2c1Nc1cc(OC)c(OC)c(OC)c1`, the 50% inhibitory concentration (IC50) worked out at 7.6 µM against Tubulin; 0.29 µM in the experiment with HT-29; 0.52 µM in the experiment with MCF7; 0.001 µM in experiment [1]; 0.03 µM with Jurkat; 1.27 µM in the experiment on A549. The IC50 in the experiment on HeLa was found to be 0.13 µM; in experiment [2], 0.32 µM.

Consider `CCOC(=O)c1oc2cccc(OC)c2c1Nc1cc(OC)c(OC)c(OC)c1`, for which the IC50 (in the experiment with HT-29; in the experiment on MCF7; in experiment [1]; with Jurkat; with A549; in the experiment on HeLa) was more than 10 µM throughout. This compound yielded an IC50 in [2] of more than 10 µM.

On to `COC(=O)c1oc2ccc(OC)cc2c1Nc1cc(OC)c(OC)c(OC)c1`, for which the IC50 on Tubulin came to 7.5 µM; in the experiment with HT-29, 0.24 µM; with MCF7, 7.9 µM; in experiment [1], 0.039 µM; in the experiment with Jurkat it was 0.21 µM; with A549 it was 1.57 µM. In addition, the IC50 in the experiment with HeLa came out at 0.25 µM; in experiment [2] it was 0.47 µM.

In the case of `CCOC(=O)c1oc2ccc(OC)cc2c1Nc1cc(OC)c(OC)c(OC)c1`, the half-inhibitory concentration (IC50) with HT-29 amounted to 1.4 µM; in the experiment on MCF7, 2.9 µM; in [1], 0.19 µM; with Jurkat it was 2.3 µM; in the experiment with A549, 8.9 µM; in the experiment on HeLa it was 1.26 µM. Also, the IC50 in experiment [2] is 3.4 µM.

As to `COC(=O)c1oc2c(O)c(OC)ccc2c1C(=O)c1cc(OC)c(OC)c(OC)c1`, the half-inhibitory concentration (IC50) in the experiment on MDA-MB-231 and in the experiment on HUVEC was 0.001 µM throughout.

Regarding `COC(=O)c1oc2ccccc2c1Nc1cc(OC)c(OC)c(OC)c1`, the IC50 stood at 0.93 µM in the experiment on HT-29; 7.8 µM with MCF7; 0.43 µM in experiment [1]; 4.1 µM with Jurkat; 5.28 µM in the experiment with A549; 0.26 µM in the experiment on HeLa. In experiment [2], this compound showed an IC50 of 4.4 µM.

In the case of `COC(=O)c1oc2cccc(OC)c2c1Nc1cc(OC)c(OC)c(OC)c1`, the IC50 (with HT-29; in the experiment with MCF7; in [1]; in the experiment on Jurkat; in the experiment with A549; in the experiment on HeLa) was more than 10 µM throughout. In experiment [2], this compound came in with a 50% inhibitory concentration (IC50) of more than 10 µM.

Consider `CCOc1cccc2c(Nc3cc(OC)c(OC)c(OC)c3)c(C(=O)OC)oc12`, for which the half-maximal inhibitory concentration (IC50) is 3.2 µM in the experiment on HT-29; more than 10 µM in the experiment on MCF7; 0.4 µM in experiment [1]; 3.7 µM in the experiment with Jurkat; 8.9 µM in the experiment with A549; 2.53 µM in the experiment on HeLa. In addition, in [2], 4.2 µM corresponded to half-maximal inhibition (IC50).

Turning to `CCOC(=O)c1oc2c(OCC)cccc2c1Nc1cc(OC)c(OC)c(OC)c1`, the IC50 is 5.3 µM in the experiment on HT-29; more than 10 µM in the experiment with MCF7; 3 µM in [1]; 9.1 µM in the experiment with Jurkat; 7.25 µM in the experiment on A549; 3.28 µM in the experiment on HeLa. Further, 5.5 µM corresponded to half-maximal inhibition in experiment [2] (IC50).

Take `COc1ccc(/C=C\c2cc(OC)c(OC)c(OC)c2)cc1O` [COMBRETASTATIN A4]: the half-maximal inhibitory concentration (IC50) in experiment [1] came out at 0.0008 µM; in experiment [2], 0.001 µM.

As for `COc1ccc(/C=C\c2cc(OC)c(OC)c(OC)c2)cc1OP(=O)(O)O`, the inhibition result with Mus musculus is “Active”.

As for `CCOC(=O)c1oc2c(OC)cccc2c1Nc1cc(OC)c(OC)c(OC)c1`, the concentration for half-maximal inhibition (IC50) at Tubulin was determined as 6.4 µM; in the experiment on HT-29 it was 0.11 µM; in the experiment with MCF7, 2.1 µM; in experiment [1] it was 0.23 µM; in the experiment with Jurkat it was 0.29 µM; in the experiment with A549 it was 1.1 µM. For the same compound, the half-inhibitory concentration (IC50) with HeLa is 0.27 µM; in [2], 0.59 µM.

As to `CCOC(=O)c1oc2ccccc2c1Nc1cc(OC)c(OC)c(OC)c1`, the IC50 in the experiment on HT-29 amounted to 1.6 µM; in the experiment with MCF7 it was 6.6 µM; in [1], 0.3 µM; with Jurkat, 0.18 µM; in the experiment on A549, 5.47 µM; with HeLa, 1.33 µM. Moreover, the 50% inhibitory concentration (IC50) in experiment [2] is 2.5 µM.
